Data reported in ChEMBL document CHEMBL1132247, “Synthesis and nicotinic acetylcholine receptor in vivo binding properties of 2-fluoro-3-[2(S)-2-azetidinylmethoxy]pyridine: a new positron emission tomography ligand for nicotinic receptors” (J Med Chem, 1999).

How the values were obtained:
Rattus norvegicus [1] = organism: Rattus norvegicus; experiment: Biodistribution in rat superior coliculus, expressed as percent I.D./g tissue; type: ADME, organism-based; conditions: in vivo
Outline: (§1)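 Male Sprague–Dawley rats (190–200 g) received 30 μCi (1.1 MBq) of the 18F-labelled tracer i.v. into a tail vein, formulated in physiological saline and given within 15 min of end of synthesis. Rats were decapitated at selected times, and the brain was removed and dissected on ice. Regions were weighed and gamma-counted alongside injected-dose aliquots, and values were expressed as % I.D./g tissue.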

Rattus norvegicus [2] = organism: Rattus norvegicus; experiment: Biodistribution in rat cerebellum, expressed as percent I.D./g tissue; type: ADME, organism-based; conditions: in vivo; outline: as §1
Rattus norvegicus [3] = organism: Rattus norvegicus; experiment: Biodistribution in rat thalamus, expressed as percent I.D./g tissue; type: ADME, organism-based; conditions: in vivo; outline: as §1
[4] = target: Neuronal acetylcholine receptor; alpha4/beta2 (Homo sapiens, UniProt P17787+P43681); experiment: Binding affinity against human Nicotinic acetylcholine receptor alpha4-beta2
Chain of Neuronal acetylcholine receptor; alpha4/beta2 (P17787 whole entry): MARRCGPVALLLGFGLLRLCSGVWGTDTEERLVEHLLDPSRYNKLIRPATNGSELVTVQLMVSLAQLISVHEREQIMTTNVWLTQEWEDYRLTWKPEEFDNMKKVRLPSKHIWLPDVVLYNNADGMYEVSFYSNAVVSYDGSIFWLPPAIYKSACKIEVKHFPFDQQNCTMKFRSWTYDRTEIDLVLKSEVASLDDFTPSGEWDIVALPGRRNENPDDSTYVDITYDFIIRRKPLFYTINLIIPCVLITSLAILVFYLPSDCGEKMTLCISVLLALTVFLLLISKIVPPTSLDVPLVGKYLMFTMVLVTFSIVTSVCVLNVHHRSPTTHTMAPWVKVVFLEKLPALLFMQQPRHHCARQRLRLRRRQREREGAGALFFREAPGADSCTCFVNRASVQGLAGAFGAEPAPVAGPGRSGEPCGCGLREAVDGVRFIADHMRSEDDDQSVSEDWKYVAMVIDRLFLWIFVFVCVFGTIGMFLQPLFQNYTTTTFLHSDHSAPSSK
Chain of Neuronal acetylcholine receptor; alpha4/beta2 (P43681 whole entry): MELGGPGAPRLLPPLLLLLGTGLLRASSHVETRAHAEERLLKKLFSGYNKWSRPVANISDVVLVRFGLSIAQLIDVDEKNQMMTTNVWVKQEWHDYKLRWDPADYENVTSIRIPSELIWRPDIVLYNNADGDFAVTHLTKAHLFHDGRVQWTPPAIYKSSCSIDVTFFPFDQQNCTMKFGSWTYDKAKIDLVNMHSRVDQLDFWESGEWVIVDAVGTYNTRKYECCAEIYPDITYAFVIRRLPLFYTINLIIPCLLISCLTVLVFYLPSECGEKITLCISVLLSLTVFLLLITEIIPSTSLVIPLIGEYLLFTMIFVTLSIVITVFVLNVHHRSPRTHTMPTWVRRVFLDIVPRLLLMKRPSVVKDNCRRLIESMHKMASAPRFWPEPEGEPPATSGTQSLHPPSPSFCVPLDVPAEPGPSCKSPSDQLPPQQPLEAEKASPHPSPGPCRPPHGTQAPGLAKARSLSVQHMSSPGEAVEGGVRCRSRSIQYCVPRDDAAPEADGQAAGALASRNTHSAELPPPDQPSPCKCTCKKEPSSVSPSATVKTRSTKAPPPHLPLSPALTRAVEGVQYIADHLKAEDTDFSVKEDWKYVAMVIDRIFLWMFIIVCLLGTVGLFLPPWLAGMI

[5] = Binding affinity towards human Nicotinic acetylcholine receptor was determined using [3H]epibatidine
[6] = Binding affinity towards human Nicotinic acetylcholine receptor was determined using [3H]-cytisine

For `O=c1cccc2n1CC1CNC[C@H]2C1` (single isomer, unassigned) [CYTISINICLINE], the Biodistribution (Rattus norvegicus [1]) was 0.2%, the Biodistribution (Rattus norvegicus [2]) was 0.2% and the Biodistribution (Rattus norvegicus [3]) was 0.2%.

Work on `CNC(=O)Oc1ccc2c(c1)[C@]1(C)CCN(C)[C@@H]1N2C` [PHYSOSTIGMINE] yielded a Biodistribution (Rattus norvegicus [1]) of 0.4%, a Biodistribution (Rattus norvegicus [2]) of 0.2% and a Biodistribution (Rattus norvegicus [3]) of 0.5%.

For `c1cncc(OC[C@@H]2CCN2)c1`, the Ki [4] was 0.05 nM.

Molecule `CN1C2CCCC1CC(NC(=O)c1nn(C)c3ccccc13)C2` (stereo not drawn) [GRANISETRON] has a Biodistribution (Rattus norvegicus [1]) of 0.6%, a Biodistribution (Rattus norvegicus [2]) of 0.2% and a Biodistribution (Rattus norvegicus [3]) of 0.9%.

`Fc1ncccc1OC[C@@H]1CCN1` showed a Biodistribution (Rattus norvegicus [1]) of 0.2%, a Biodistribution (Rattus norvegicus [2]) of 0.2% and a Ki [5] of 0.046 nM. It also gave a Ki [6] of 0.048 nM and a Biodistribution (Rattus norvegicus [3]) of 0.3%.

`Clc1ccc(C2CC3CCC2N3)cn1` (stereo not drawn) [EPIBATIDINE] showed a Biodistribution (Rattus norvegicus [1]) of 0.2%, a Biodistribution (Rattus norvegicus [2]) of 0.2% and a Biodistribution (Rattus norvegicus [3]) of 0.2%.
